Source: ChEMBL document CHEMBL1154751, “Evaluation of di-sansalvamide A derivatives: synthesis, structure-activity relationship, and mechanism of action” (J Med Chem, 2009)
Residues, ends and D or L forms follow the SMILES beside them.

Tests used:
[1] = Growth inhibition of human PL45 cells at 5 uM after 24 hrs by [3H]thymidine uptake assay; type: functional; conditions: read-out: GI
HCT-116 = assay: Growth inhibition of human HCT116 cells at 5 uM after 24 hrs by [3H]thymidine uptake assay; type: functional; conditions: read-out: GI
[2] = Inhibition of HSP90
[3] = Growth inhibition of Pancreatic cancer cells; type: functional, cell-based; conditions: Cancer cell lines
[4] = Potency index, ratio of novobiocin IC50 to compound IC50 for HSP90 HSP90
[5] = Cytotoxicity against human K2 O/E cells over expressing tetracycline inducible IP6K2 protein assessed as cell survival; type: functional
How it was run: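 Stable tetracycline-inducible Myc-IP6K2 HEK293 line. IP6K2 overexpression induced with 1 μg/mL tetracycline for 24 h; wild-type control cells got vehicle alone. Cells then exposed to 25 nM drug or DMSO (no drug) for 48 h. Viability read by CCK-8 assay and expressed relative to control set at 100%.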

| SMILES | inhibition of growth at 5 µM [1] [%] | inhibition of growth at 5 µM (HCT-116) [%] | EC50 [2] [nM] | IC50 [3] [nM] | Ratio IC50 [4] | Survival [5] [%] |
| --- | --- | --- | --- | --- | --- | --- |
| CC(C)C[C@@H]1NC(=O)[C@H](Cc2ccccc2)NC(=O)[C@H](CC(C)C)NC(=O)[C@H](C(C)C)NC(=O)[C@@H](CC(C)C)NC(=O)[C@H](CC(C)C)NC(=O)[C@H](Cc2ccccc2)NC(=O)[C@H](CC(C)C)NC(=O)[C@H](C(C)C)NC(=O)[C@@H](CC(C)C)NC1=O | 12 | 0 |  |  |  |  |
| CC(C)C[C@@H]1NC(=O)[C@H](Cc2ccccc2)NC(=O)[C@@H](CC(C)C)NC(=O)[C@@H](C(C)C)NC(=O)[C@H](CC(C)C)NC(=O)[C@H](CC(C)C)NC(=O)[C@H](Cc2ccccc2)NC(=O)[C@@H](CC(C)C)NC(=O)[C@@H](C(C)C)NC(=O)[C@H](CC(C)C)NC1=O | 99 | 99 | 2 | 1 | 50000 | 3 |
| CC(C)C[C@@H]1NC(=O)[C@H](Cc2ccccc2)NC(=O)[C@@H](CC(C)C)NC(=O)[C@@H](C(C)C)NC(=O)[C@H](CC(C)C)NC(=O)[C@@H](CC(C)C)NC(=O)[C@H](Cc2ccccc2)NC(=O)[C@@H](CC(C)C)NC(=O)[C@@H](C(C)C)NC(=O)[C@@H](CC(C)C)NC1=O | 4 | 0 |  |  |  |  |
| CC(C)C[C@@H]1NC(=O)[C@H](Cc2ccccc2)NC(=O)[C@@H](CC(C)C)NC(=O)[C@@H](C(C)C)NC(=O)[C@@H](CC(C)C)NC(=O)[C@H](CC(C)C)NC(=O)[C@@H](Cc2ccccc2)NC(=O)[C@@H](CC(C)C)NC(=O)[C@@H](C(C)C)NC(=O)[C@@H](CC(C)C)NC1=O | 12 | 0 |  |  |  |  |
| CC(C)C[C@@H]1NC(=O)[C@H](Cc2ccccc2)NC(=O)[C@@H](CC(C)C)NC(=O)[C@@H](C(C)C)NC(=O)[C@H](CC(C)C)NC(=O)[C@H](CC(C)C)NC(=O)[C@@H](Cc2ccccc2)NC(=O)[C@@H](CC(C)C)NC(=O)[C@@H](C(C)C)NC(=O)[C@H](CC(C)C)NC1=O | 7 | 0 |  |  |  |  |
| CC(C)C[C@@H]1NC(=O)[C@H](CC(C)C)NC(=O)[C@@H](Cc2ccccc2)NC(=O)[C@@H](CC(C)C)NC(=O)[C@H](C(C)C)NC(=O)[C@H](CC(C)C)NC(=O)[C@H](CC(C)C)NC(=O)[C@@H](Cc2ccccc2)NC(=O)[C@@H](CC(C)C)NC(=O)[C@H](C(C)C)NC1=O | 36 | 0 |  |  |  |  |
| CC(C)C[C@@H]1NC(=O)[C@H](C(C)C)NC(=O)[C@@H](CC(C)C)NC(=O)[C@@H](CC(C)C)NC(=O)[C@H](Cc2ccccc2)NC(=O)[C@H](CC(C)C)NC(=O)[C@H](C(C)C)NC(=O)[C@@H](CC(C)C)NC(=O)[C@@H](CC(C)C)NC(=O)[C@H](Cc2ccccc2)NC1=O | 48 | 0 |  |  |  |  |
| CO[C@@H]1[C@@H](OC(N)=O)[C@@H](O)[C@H](Oc2ccc3c(O)c(NC(=O)c4ccc(O)c(CC=C(C)C)c4)c(=O)oc3c2C)OC1(C)C [NOVOBIOCIN] |  |  | 100000 |  |  |  |
| CC(C)C[C@@H]1NC(=O)[C@H](Cc2ccccc2)NC(=O)[C@@H](Cc2ccccc2)N(C)C(=O)[C@@H](C(C)C)NC(=O)[C@H](CC(C)C)NC(=O)[C@H](CC(C)C)NC(=O)[C@H](Cc2ccccc2)NC(=O)[C@@H](Cc2ccccc2)N(C)C(=O)[C@@H](C(C)C)NC(=O)[C@H](CC(C)C)NC1=O | 10 | 0 |  |  |  |  |
| CC(C)C[C@@H]1NC(=O)[C@H](C(C)C)NC(=O)[C@H](CC(C)C)NC(=O)[C@@H](CC(C)C)NC(=O)[C@@H](Cc2ccccc2)NC(=O)[C@H](CC(C)C)NC(=O)[C@H](C(C)C)NC(=O)[C@H](CC(C)C)NC(=O)[C@@H](CC(C)C)NC(=O)[C@@H](Cc2ccccc2)NC1=O | 12 | 0 |  |  |  |  |
| CC(C)C[C@@H]1NC(=O)[C@H](CC(C)C)NC(=O)[C@@H](Cc2ccccc2)NC(=O)[C@H](CC(C)C)NC(=O)[C@H](C(C)C)NC(=O)[C@H](CC(C)C)NC(=O)[C@H](CC(C)C)NC(=O)[C@@H](Cc2ccccc2)NC(=O)[C@H](CC(C)C)NC(=O)[C@H](C(C)C)NC1=O | 11 | 0 |  |  |  |  |
| CC(C)C[C@@H]1NC(=O)[C@H](Cc2ccccc2)NC(=O)[C@@H](Cc2ccccc2)NC(=O)[C@@H](C(C)C)NC(=O)[C@H](CC(C)C)NC(=O)[C@H](CC(C)C)NC(=O)[C@H](Cc2ccccc2)NC(=O)[C@@H](Cc2ccccc2)NC(=O)[C@@H](C(C)C)NC(=O)[C@H](CC(C)C)NC1=O | 13 | 16 |  |  |  |  |
| CC(C)C[C@@H]1NC(=O)[C@H](Cc2ccccc2)NC(=O)[C@H](CC(C)C)NC(=O)[C@@H](C(C)C)NC(=O)[C@@H](CC(C)C)NC(=O)[C@H](CC(C)C)NC(=O)[C@H](Cc2ccccc2)NC(=O)[C@H](CC(C)C)NC(=O)[C@@H](C(C)C)NC(=O)[C@@H](CC(C)C)NC1=O | 25 | 0 |  |  |  |  |
| CC(C)C[C@@H]1NC(=O)[C@H](Cc2ccccc2)NC(=O)[C@H](CC(C)C)NC(=O)[C@H](C(C)C)NC(=O)[C@H](CC(C)C)NC1=O (cyclo(FLLVL)) | 25 | 33 |  |  |  |  |
| CC(C)C[C@@H]1NC(=O)[C@H](CC(C)C)NC(=O)[C@@H](Cc2ccccc2)NC(=O)[C@@H](CC(C)C)NC(=O)[C@@H](C(C)C)NC(=O)[C@H](CC(C)C)NC(=O)[C@H](CC(C)C)NC(=O)[C@@H](Cc2ccccc2)NC(=O)[C@@H](CC(C)C)NC(=O)[C@@H](C(C)C)NC1=O | 10 | 0 |  |  |  |  |
| CC(C)C[C@@H]1NC(=O)[C@H](Cc2ccccc2)NC(=O)[C@H](CC(C)C)NC(=O)[C@@H](C(C)C)NC(=O)[C@H](CC(C)C)NC(=O)[C@H](CC(C)C)NC(=O)[C@H](Cc2ccccc2)NC(=O)[C@H](CC(C)C)NC(=O)[C@@H](C(C)C)NC(=O)[C@H](CC(C)C)NC1=O | 30 | 0 |  |  |  |  |
| CC(C)C[C@@H]1NC(=O)[C@H](CC(C)C)NC(=O)[C@@H](Cc2ccccc2)NC(=O)[C@@H](CC(C)C)NC(=O)[C@@H](C(C)C)NC(=O)[C@@H](CC(C)C)NC(=O)[C@H](CC(C)C)NC(=O)[C@@H](Cc2ccccc2)NC(=O)[C@@H](CC(C)C)NC(=O)[C@@H](C(C)C)NC1=O | 8 | 0 |  |  |  |  |
| CC(C)C[C@@H]1NC(=O)[C@H](Cc2ccccc2)NC(=O)[C@@H](CC(C)C)NC(=O)[C@@H](C(C)C)NC(=O)[C@@H](CC(C)C)NC(=O)[C@H](CC(C)C)NC(=O)[C@@H](Cc2ccccc2)NC(=O)[C@@H](CC(C)C)NC(=O)[C@@H](C(C)C)NC(=O)[C@H](CC(C)C)NC1=O | 15 | 0 |  |  |  |  |
| CC(C)C[C@@H]1NC(=O)[C@H](C(C)C)NC(=O)[C@@H](CC(C)C)NC(=O)[C@@H](Cc2ccccc2)NC(=O)[C@H](Cc2ccccc2)NC(=O)[C@H](CC(C)C)NC(=O)[C@H](C(C)C)NC(=O)[C@@H](CC(C)C)NC(=O)[C@@H](Cc2ccccc2)NC(=O)[C@H](Cc2ccccc2)NC1=O | 10 | 0 |  |  |  |  |
| CC(C)C[C@@H]1NC(=O)[C@H](Cc2ccccc2)NC(=O)[C@@H](CC(C)C)NC(=O)[C@@H](C(C)C)NC(=O)[C@H](CC(C)C)NC(=O)[C@@H](CC(C)C)NC(=O)[C@@H](Cc2ccccc2)NC(=O)[C@@H](CC(C)C)NC(=O)[C@@H](C(C)C)NC(=O)[C@@H](CC(C)C)NC1=O | 17 | 0 |  |  |  |  |
| CC(C)C[C@@H]1NC(=O)[C@H](Cc2ccccc2)NC(=O)[C@@H](CC(C)C)NC(=O)[C@@H](C(C)C)NC(=O)[C@@H](CC(C)C)NC(=O)[C@H](CC(C)C)NC(=O)[C@H](Cc2ccccc2)NC(=O)[C@@H](CC(C)C)NC(=O)[C@@H](C(C)C)NC(=O)[C@@H](CC(C)C)NC1=O | 21 | 17 |  |  |  |  |
| CC(C)C[C@@H]1NC(=O)[C@@H](Cc2ccccc2)NC(=O)[C@@H](CC(C)C)NC(=O)[C@@H](C(C)C)NC(=O)[C@@H](CC(C)C)NC(=O)[C@H](CC(C)C)NC(=O)[C@@H](Cc2ccccc2)NC(=O)[C@@H](CC(C)C)NC(=O)[C@@H](C(C)C)NC(=O)[C@@H](CC(C)C)NC1=O | 79 | 40 |  |  |  |  |
| CC(C)C[C@@H]1NC(=O)[C@H](Cc2ccccc2)NC(=O)[C@@H](CC(C)C)NC(=O)[C@H](C(C)C)NC(=O)[C@@H](CC(C)C)NC(=O)[C@H](CC(C)C)NC(=O)[C@H](Cc2ccccc2)NC(=O)[C@@H](CC(C)C)NC(=O)[C@H](C(C)C)NC(=O)[C@@H](CC(C)C)NC1=O | 9 | 0 |  |  |  |  |
